Measured values from ChEMBL document CHEMBL4052804, “Design and synthesis of piperazine acetate podophyllotoxin ester derivatives targeting tubulin depolymerization as new anticancer agents” (Bioorg Med Chem Lett, 2017).
The source made the active and inactive calls. The calls are words filed in the database; no cut-off is given here.

Experiments:
[1] = system: MCF7; assay: Induction of apoptosis in human MCF7 cells assessed as early apoptotic cells at 12 uM after 24 hrs by Annexin-V-FITC/propidium iodide staining based flow cytometric method (reference value: 2.36 to 2.86%); format: functional
[2] = system: MCF7; assay: Cell cycle arrest in human MCF7 cells assessed as accumulation at G1 phase at 0.9 uM after 12 hrs by propidium iodide staining based flow cytometric method (reference value: 58.69 to 62.23%); format: functional
[3] = system: MCF7; assay: Down regulation of cyclin D1 expression in human MCF7 cells at 0.5 to 2 uM after 24 hrs by Western blot analysis; format: functional, cell-based
[4] = system: MCF7; assay: Induction of apoptosis in human MCF7 cells assessed as necrotic cells at 8 uM after 24 hrs by Annexin-V-FITC/propidium iodide staining based flow cytometric method (reference value: 2.35 to 2.49%); format: functional
[5] = system: MCF7; assay: Cell cycle arrest in human MCF7 cells assessed as accumulation at G1 phase at 0.6 uM after 12 hrs by propidium iodide staining based flow cytometric method (reference value: 58.69 to 62.23%); format: functional
[6] = system: MCF7; assay: Induction of apoptosis in human MCF7 cells assessed as viable cells at 12 uM after 24 hrs by Annexin-V-FITC/propidium iodide staining based flow cytometric method (reference value: 91.6 to 92.7%); format: functional; settings: MCF7, 24 h, read-out: Activity
[7] = system: HepG2; assay: Cytotoxicity against human HepG2 cells after 24 hrs by MTT assay; format: functional, cell-based; settings: HepG2, 24 h
Outline: (§1)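 In vitro antiproliferative screen by MTT assay against human MCF-7 breast, HeLa cervical, A549 lung adenocarcinoma and HepG-2 hepatoma cells. Output is the IC50.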

[8] = system: MCF7; assay: Induction of apoptosis in human MCF7 cells assessed as necrotic cells at 12 uM after 24 hrs by Annexin-V-FITC/propidium iodide staining based flow cytometric method (reference value: 2.35 to 2.49%); format: functional
[9] = system: MCF7; assay: Cell cycle arrest in human MCF7 cells assessed as accumulation at G2/M phase at 0.3 uM after 12 hrs by propidium iodide staining based flow cytometric method (reference value: 5.43 to 13.68%); format: functional
[10] = system: MCF7; assay: Cell cycle arrest in human MCF7 cells assessed as accumulation at G1 phase at 0.3 uM after 12 hrs by propidium iodide staining based flow cytometric method (reference value: 58.69 to 62.23%); format: functional
[11] = system: MCF7; assay: Cell cycle arrest in human MCF7 cells assessed as accumulation at G2/M phase at 0.6 uM after 12 hrs by propidium iodide staining based flow cytometric method (reference value: 5.43 to 13.68%); format: functional
[12] = species on record: Homo sapiens; assay: Induction of tubulin depolymerization in human MCF7 cells at 0.5 to 1 uM after 12 hrs by DAPI staining based confocal microscopic analysis; format: cell-based
[13] = system: MCF7; assay: Cell cycle arrest in human MCF7 cells assessed as accumulation at S phase at 0.9 uM after 12 hrs by propidium iodide staining based flow cytometric method (reference value: 27.63 to 32.34%); format: functional
[14] = system: MCF7; assay: Cell cycle arrest in human MCF7 cells assessed as accumulation at S phase at 0.6 uM after 16 hrs by propidium iodide staining based flow cytometric method (reference value: 29.55 to 32.22%); format: functional
[15] = system: MCF7; assay: Induction of apoptosis in human MCF7 cells assessed as viable cells at 4 uM after 24 hrs by Annexin-V-FITC/propidium iodide staining based flow cytometric method (reference value: 91.6 to 92.7%); format: functional; settings: MCF7, 24 h, read-out: Activity
[16] = system: MCF7; assay: Induction of apoptosis in human MCF7 cells assessed as late apoptotic cells at 2 uM after 24 hrs by Annexin-V-FITC/propidium iodide staining based flow cytometric method (reference value: 2 to 3.7%); format: functional
[17] = system: MCF7; assay: Induction of apoptosis in human MCF7 cells assessed as late apoptotic cells at 12 uM after 24 hrs by Annexin-V-FITC/propidium iodide staining based flow cytometric method (reference value: 2 to 3.7%); format: functional
[18] = system: MCF7; assay: Induction of apoptosis in human MCF7 cells assessed as early apoptotic cells at 2 uM after 24 hrs by Annexin-V-FITC/propidium iodide staining based flow cytometric method (reference value: 2.36 to 2.86%); format: functional
[19] = system: MCF7; assay: Cell cycle arrest in human MCF7 cells assessed as accumulation at G1 phase at 0.6 uM after 16 hrs by propidium iodide staining based flow cytometric method (reference value: 60.19 to 60.87%); format: functional
[20] = system: MCF7; assay: Cell cycle arrest in human MCF7 cells assessed as accumulation at S phase at 0.6 uM after 12 hrs by propidium iodide staining based flow cytometric method (reference value: 27.63 to 32.34%); format: functional
[21] = system: MCF7; assay: Induction of apoptosis in human MCF7 cells assessed as necrotic cells at 2 uM after 24 hrs by Annexin-V-FITC/propidium iodide staining based flow cytometric method (reference value: 2.35 to 2.49%); format: functional
[22] = system: L02; assay: Cytotoxicity against human L02 cells after 24 hrs by MTT assay; format: cell-based; settings: L02, 24 h
Outline: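 Normal human liver L02 cells were tested at multiple concentrations in an MTT assay. Output is the median cytotoxic concentration (CC50).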

[23] = system: MCF7; assay: Down regulation of cyclin B1 expression in human MCF7 cells at 0.5 to 2 uM after 24 hrs by Western blot analysis; format: functional, cell-based
[24] = system: MCF7; assay: Cell cycle arrest in human MCF7 cells assessed as accumulation at G1 phase at 0.6 uM after 4 hrs by propidium iodide staining based flow cytometric method (reference value: 60.19 to 60.87%); format: functional
[25] = system: MCF7; assay: Cell cycle arrest in human MCF7 cells assessed as accumulation at G1 phase at 0.6 uM after 8 hrs by propidium iodide staining based flow cytometric method (reference value: 60.19 to 60.87%); format: functional
[26] = system: A549; assay: Cytotoxicity against human A549 cells after 24 hrs by MTT assay; format: functional, cell-based; settings: A549, 24 h; outline: as §1
[27] = system: MCF7; assay: Induction of apoptosis in human MCF7 cells assessed as early apoptotic cells at 8 uM after 24 hrs by Annexin-V-FITC/propidium iodide staining based flow cytometric method (reference value: 2.36 to 2.86%); format: functional
[28] = system: HeLa; assay: Cytotoxicity against human HeLa cells after 24 hrs by MTT assay; format: functional, cell-based; outline: as §1
[29] = system: MCF7; assay: Induction of apoptosis in human MCF7 cells assessed as necrotic cells at 4 uM after 24 hrs by Annexin-V-FITC/propidium iodide staining based flow cytometric method (reference value: 2.35 to 2.49%); format: functional
[30] = system: MCF7; assay: Cytotoxicity against human MCF7 cells after 24 hrs by MTT assay; format: functional, cell-based; settings: MCF7, 24 h; outline: as §1
[31] = system: MCF7; assay: Induction of apoptosis in human MCF7 cells assessed as late apoptotic cells at 4 uM after 24 hrs by Annexin-V-FITC/propidium iodide staining based flow cytometric method (reference value: 2 to 3.7%); format: functional
[32] = system: MCF7; assay: Induction of apoptosis in human MCF7 cells assessed as early apoptotic cells at 4 uM after 24 hrs by Annexin-V-FITC/propidium iodide staining based flow cytometric method (reference value: 2.36 to 2.86%); format: functional
[33] = system: MCF7; assay: Upregulation of CDK1 expression in human MCF7 cells at 0.5 to 2 uM after 24 hrs by Western blot analysis; format: functional, cell-based
[34] = system: MCF7; assay: Cell cycle arrest in human MCF7 cells assessed as accumulation at G2/M phase at 0.6 uM after 4 hrs by propidium iodide staining based flow cytometric method (reference value: 7.59 to 9.58%); format: functional

For `COc1cc([C@@H]2c3cc4c(cc3[C@H](OC(=O)CN3CCN(c5ccc(Cl)c(Cl)c5)CC3)[C@H]3COC(=O)[C@H]23)OCO4)cc(OC)c1OC`, the Activity [1] was 17.5%, the Activity [2] was 8.32% and the Activity [3] was “Active”. The Activity [4] was 3.45%, the Activity [5] was 18.24 - 26.54% and the viability at 12 µM [6] was 55.2%. It also gave an IC50 [7] of 7.93 µM, an Activity [8] of 6.91% and an Activity [9] of 37.72%. The Activity [10] was 38.07%, the Activity [11] was 60.98 - 69.25% and the Activity [12] was “Active”. For the same compound, the Activity [13] was 10.65%, the Activity [14] was 5.92% and the viability at 4 µM [15] was 72.4%. For the same compound, the Activity [16] was 6.11%, the Activity [17] was 20.4% and the Activity [18] was 10.1%. The Activity [19] was 8.51%, the Activity [20] was 4.21 - 20.78% and the Activity [21] was 2.61%. For the same compound, the IC50 [22] was greater than 100 µM, the Activity [23] was “Active” and the Activity [24] was 46.58%. The Activity [25] was 29.54%, the IC50 [26] was 6.32 µM and the Activity [27] was 14.7%. It also gave an IC50 [28] of 5.1 µM, an Activity [29] of 5.64% and an IC50 [30] of 2.78 µM. The Activity [31] was 10.5%, the Activity [32] was 11.4% and the Activity [33] was “Active”. It also gave an Activity [34] of 29.43%.
